Reference: ChEMBL document CHEMBL3588826, “Chimeric derivatives of functionalized amino acids and α-aminoamides: compounds with anticonvulsant activity in seizure models and inhibitory actions on central, peripheral, and cardiac isoforms of voltage-gated sodium channels” (Bioorg Med Chem, 2015)
The source made the active and inactive calls. The rule behind the calls is not given here.

Columns and labels:
Rattus norvegicus = experiment: Toxicity in po dosed Sprague-Dawley rat assessed as changes in body weight administered via gavage; format: organism-based; settings: in vivo
[1] = molecular target: Sodium channel protein type 3 subunit alpha (Rattus norvegicus) (UniProt P08104); experiment: Inhibition of rat Nav1.3 expressed in HEK293 cells assessed as half-maximal voltage for steady state fast-inactivation at 10 uM by whole cell patch-clamp electrophysiology (reference value: -65.44 +/-5.62 mV); format: cell-based
[2] = molecular target: Sodium channel protein type 1 subunit alpha (Homo sapiens) (UniProt P35498); experiment: Frequency-dependent inhibition of human Nav1.1 expressed in HEK293 cells assessed as current amplitude at 10 uM by whole cell patch-clamp electrophysiology; format: cell-based
Outline: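 Stable HEK293 lines expressing hNav1.1, rNav1.3, hNav1.7 or hNav1.5 were recorded by whole-cell voltage clamp at room temperature, with 10 μM compound versus 0.1% DMSO. A 30-pulse train was applied, and the read-out was the fraction of current remaining at the last pulse normalized to the first. Nav1.5 used hyperpolarized protocols.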

Chain of Sodium channel protein type 3 subunit alpha (Rattus norvegicus) (P08104 whole entry): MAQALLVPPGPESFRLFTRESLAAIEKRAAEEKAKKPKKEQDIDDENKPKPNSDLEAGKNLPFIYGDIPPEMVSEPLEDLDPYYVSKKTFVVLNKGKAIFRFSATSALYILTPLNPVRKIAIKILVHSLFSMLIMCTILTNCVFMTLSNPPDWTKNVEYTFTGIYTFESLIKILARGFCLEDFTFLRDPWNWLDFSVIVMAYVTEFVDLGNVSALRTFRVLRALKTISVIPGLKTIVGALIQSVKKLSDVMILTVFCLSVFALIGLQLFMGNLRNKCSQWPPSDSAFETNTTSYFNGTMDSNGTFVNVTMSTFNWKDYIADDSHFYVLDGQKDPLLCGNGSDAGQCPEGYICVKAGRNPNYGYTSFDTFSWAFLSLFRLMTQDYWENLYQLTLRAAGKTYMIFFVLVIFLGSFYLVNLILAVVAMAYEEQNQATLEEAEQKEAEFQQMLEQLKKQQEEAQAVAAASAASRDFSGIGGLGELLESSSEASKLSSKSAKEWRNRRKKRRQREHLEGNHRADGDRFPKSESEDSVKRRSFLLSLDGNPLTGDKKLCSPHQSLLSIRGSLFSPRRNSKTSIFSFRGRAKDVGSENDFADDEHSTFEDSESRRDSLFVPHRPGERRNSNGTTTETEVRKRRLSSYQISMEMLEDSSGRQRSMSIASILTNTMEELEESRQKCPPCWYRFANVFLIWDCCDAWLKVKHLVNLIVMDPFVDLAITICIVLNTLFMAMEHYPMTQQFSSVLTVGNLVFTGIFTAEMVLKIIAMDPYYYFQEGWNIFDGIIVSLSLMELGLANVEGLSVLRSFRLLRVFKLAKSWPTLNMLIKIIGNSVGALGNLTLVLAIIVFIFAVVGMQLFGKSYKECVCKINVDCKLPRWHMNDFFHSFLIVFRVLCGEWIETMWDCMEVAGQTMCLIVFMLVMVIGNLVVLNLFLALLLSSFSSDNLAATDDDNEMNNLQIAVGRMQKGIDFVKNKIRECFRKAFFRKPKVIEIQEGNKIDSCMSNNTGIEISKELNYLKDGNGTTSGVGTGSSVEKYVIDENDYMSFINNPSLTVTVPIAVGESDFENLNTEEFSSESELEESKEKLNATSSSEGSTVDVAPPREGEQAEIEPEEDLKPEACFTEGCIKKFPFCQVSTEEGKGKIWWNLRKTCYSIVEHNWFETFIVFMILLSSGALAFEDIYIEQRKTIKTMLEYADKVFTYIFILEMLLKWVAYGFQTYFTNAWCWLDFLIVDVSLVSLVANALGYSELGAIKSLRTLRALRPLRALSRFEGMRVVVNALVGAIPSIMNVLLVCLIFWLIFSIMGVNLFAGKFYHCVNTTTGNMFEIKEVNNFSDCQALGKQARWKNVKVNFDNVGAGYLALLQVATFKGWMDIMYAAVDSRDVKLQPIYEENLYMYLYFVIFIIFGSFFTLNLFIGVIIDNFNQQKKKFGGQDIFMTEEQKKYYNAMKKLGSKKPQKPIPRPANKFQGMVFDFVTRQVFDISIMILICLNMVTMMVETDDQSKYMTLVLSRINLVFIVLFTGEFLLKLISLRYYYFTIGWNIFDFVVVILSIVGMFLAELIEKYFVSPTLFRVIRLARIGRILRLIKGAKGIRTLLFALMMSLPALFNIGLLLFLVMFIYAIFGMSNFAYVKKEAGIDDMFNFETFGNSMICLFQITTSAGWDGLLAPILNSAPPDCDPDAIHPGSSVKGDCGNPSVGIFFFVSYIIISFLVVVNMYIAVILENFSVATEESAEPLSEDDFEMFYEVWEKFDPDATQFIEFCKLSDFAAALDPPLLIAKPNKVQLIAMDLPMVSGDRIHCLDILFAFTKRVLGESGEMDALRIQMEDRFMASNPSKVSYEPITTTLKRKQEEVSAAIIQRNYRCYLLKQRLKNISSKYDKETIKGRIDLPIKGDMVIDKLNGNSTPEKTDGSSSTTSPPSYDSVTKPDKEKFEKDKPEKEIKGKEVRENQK

COC[C@@H](NC(C)=O)C(=O)NCc1ccc(Oc2cccc(OC(F)(F)F)c2)cc1
Activity (Rattus norvegicus): Toxic
V1/2 [1]: -72.8 mV
inhibition [2]: inactive
